These results are taken from the EternaBench riboswitch data.

For this data set, the system named is MS2 coat protein. Briefly: apparent Kd, MS2 coat protein; higher = weaker binding; RNA-MaP array; FMN 200 µM where present. The essentials: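 Each design was made on Illumina sequencing-chip clusters by stalled E. coli RNA polymerase and titrated with SNAP-549-labelled MS2 coat protein from 0.7 or 1.5 nM, doubling to 3 µM, in the absence and then the presence of constant ligand. The buffer was 100 mM Tris-HCl pH 7.5, 80 mM KCl, 4 mM MgCl2, BSA, DTT, yeast tRNA and Tween-20. The apparent Kd is the median of filtered per-cluster fits of binding curves, with green signal normalised to red-channel RNA signal and control-cluster median Fmax.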

Where [1] appears, read: designed as: ON switch for flavin mononucleotide, no ligand.
Setting [2] is: ligand present: flavin mononucleotide, designed as: ON switch for flavin mononucleotide.
The mark [3] stands for this setting: designed as: OFF switch for flavin mononucleotide, no ligand.
The mark [4] stands for this setting: ligand present: flavin mononucleotide, designed as: OFF switch for flavin mononucleotide.

One may read the apparent Kd as the concentration giving half-maximal binding under the conditions of the assay. Turning to “CAGCGCUGUUGAGAGGAUAUGCGGUGAUGGACAUGAGGAUCACCCAUGUUAGCGACAGCAUUACGGCAGAAGGCUUCACAGCUGC”, the “apparent Kd” value under setting [1] came to 51.1 nM and the “apparent Kd” value under setting [2] was 14.6 nM.
For the sequence “CUGCGCUAGGAGAAGGGCUAGAGUGUGAUAUAUUUGCCCGCGAGCACAUGAGGAUCACCCAUGUAGCAGGAUAUCCAAGCCGAU”, the “apparent Kd” value reads like this: under setting [3], 8.03 nM; under setting [4], 16.5 nM.
With “AUCCUACAUGAGGAUCACCCAUGUGACGCCUCGAUAGGAUAUGCGUGUGCCUUGGCGCAUGCAGAAGGAUUGUUGC”, the “apparent Kd” value under setting [1] stood at 149 nM and the “apparent Kd” value under setting [2] came to 195 nM.
The like results for “CAGUGCUGUUGAGAGGAUAUGCGGUGAUGGACAUGAGGAUCACCCAUGUUAGCGACAGCGUUACGGCAGAAGGCUCUACCCACUG” were, in that order, 49.4 nM and 22.4 nM.
Turning to “ACUAGAUGAGGAUAUGCAUAUUUUCGUGUUCUUCUAGAUUAACAUGAGGAUCACCCAUGUAGAAGGCGUCAUUA”, the “apparent Kd” value reads like this: under setting [3], 16.5 nM; under setting [4], 20.3 nM.
With “CAAUUGGCACAGAAGGGUGACAUGAGGAUCACCCAUGUAGCGUGGCACUCAGGAGGAACCACGCCACAGGAUAUGUGCCGGCAC”, the “apparent Kd” value under setting [1] amounted to 88.5 nM and the “apparent Kd” value under setting [2] was 86.8 nM.
“CGACACAUGAGGGUCUCCCAUGACAUGAGGAUCACCCAUGUGCAGGAUAUACGUGUGAUGGUAUAGUAGAAGGGCACUCUAUGC”: the “apparent Kd” value under setting [3] came out at 368 nM and the “apparent Kd” value under setting [4] is 392 nM.
For the sequence “CGCAACUCAGAUCUUUUUAACAUGAGGAUCACCCAUGUAUUGAGAAGGAGGAAGAAGAGAGAUUCCUAGGAUAUCAGAGUUGCG”, the “apparent Kd” value reads like this: under setting [3], 5.4 nM; under setting [4], 6.14 nM.
Regarding “GGGUAGUGAGGAUAUCGUUGUUAGGAGGAGUAGGUAGGAGGCGAGAAGGCACAUGAGGAUCACCCAUGUAUGGA”, the “apparent Kd” value was found to be 36.2 nM under setting [3] and 33.3 nM under setting [4].
With “AAAGAACAUGAGGAUCACCCAUGUGAGGAUAUGCGAAAACCGCUGACAAACCAGACGGGCAGAAGGCAUAUGGU”, the “apparent Kd” value amounted to 56.2 nM under setting [3] and 76.3 nM under setting [4].
For “GUAGCAUGCAGGCAGGAUAUUCAUAUUAAAACAUGAGGAUCACCCAUGUAGGCCAAAAGGCCUUGGGAGAAGGGCCACAUGCUAC”, the “apparent Kd” value under setting [1] turned out to be 636 nM and the “apparent Kd” value under setting [2] turned out to be 45.7 nM.
On to “AGUAGAUCAGGAUAUACGUAAAUGGUAAUUAUGUAACUUCAACAUGAGGAUCACCCAUGUAGAAGGGAUCUACA”, for which the “apparent Kd” value is, setting by setting: under setting [3], 14.6 nM; under setting [4], 15.1 nM.
Regarding “CGCUACUACCAGAAGGACAUGAGGAUCACCCAUGUAGGAUAUGGGUUACAAGUACCAGUGUAAAGAAACUACGCUACGUAUGCG”, the “apparent Kd” value runs as follows: under setting [1], 36.6 nM; under setting [2], 7.84 nM.
Take “UUCUGUGCCCAAAGUUAAAGCACAUGAGGAUCACCCAUGUGAAAGGAUAUGUGGCGUGUAACGUUAUAGAAGGUUCACAAACAA”: the “apparent Kd” value by setting is: under setting [3], 31.9 nM; under setting [4], 105 nM.
Consider “CUCGUGUAAGGAUAUGCGAGCCACGGAAAUAAAACGUGGAGGUAGAAGGUACAUGAGGAUCACCCAUGUAAAAC”, for which the “apparent Kd” value under setting [3] came to 25.4 nM and the “apparent Kd” value under setting [4] was 85.3 nM.
Take “GCCUUCGCAUGAGGAUAUGCUCCGGUUUCCGGAGCAGAAGGCAUGUCAUAAGACAUGAGGAUCACCCAUGUAGUUAAGAAGGCA”: the “apparent Kd” value by setting is: under setting [1], 570 nM; under setting [2], 31.7 nM.
On to “GGUCGUCACAUUAACAUGAGGAUCACCCAUGUGAAAACACAUGAGGAUAUGCAUCCUAAUUGGAUGCAGAAGGCAUGGACGACC”, for which the “apparent Kd” value is, setting by setting: under setting [1], 24.7 nM; under setting [2], 6.28 nM.
Take “UCAAGUAUGUAGGAUAUCGAUGUCUUCGGACAUCGAGAAGGACGUACAUGAGGAUCACCCAUGUAACUUGCAUG”: the “apparent Kd” value worked out at 60.5 nM under setting [3] and 37.4 nM under setting [4].
Consider “GAGGAUAGAGGAUAUGCAUAGAUACGGAUUCGUGUAGUACUACAUGAGGAUCACCCAUGUAGAAGGCUGUCCUG”, for which the “apparent Kd” value came to 14.3 nM under setting [3] and 22.1 nM under setting [4].
Consider “AAUCCACAUGAGGAUCACCCAUGUCAGGAUAUACGCAUCGGACCGAUCGGCUGUUUGGGUAGAAGGGACGUGCA”, for which the “apparent Kd” value is, setting by setting: under setting [3], 16 nM; under setting [4], 16.1 nM.
Turning to “UCAUACGUUGAGGAUAUGUCAGUUAGAAUAUUUACAGAAGGCGAUACAUGAGGAUCACCCAUGUUUAUGGGCAU”, the “apparent Kd” value is, setting by setting: under setting [3], 188 nM; under setting [4], 207 nM.
The like results for “CGUUCAGAGAACGAUACGAAUGGACAUGAGGAUCACCCAUGUAGAAGGACAACGGAAUAAACGUUGUAGGAUAUACAUUUAGUG” were, in that order, 53.7 nM and 134 nM.
As to “GAGUUUACGUUUGUCACUUUGCGAGAGGAUAUGGAAAACUUGACAUGAGGAUCACCCAUGUUUUAUCAGAAGGCUCGAGUACGA”, the “apparent Kd” value came out at 10.2 nM under setting [1] and 6.09 nM under setting [2].
On to “AAUUAUAUACAGAAGGAGUUAUAUUGAGUAUUACUAGGAUAUGUUCACAUGAGGAUCACCCAUGUCAUAUUGGGAUUUAUUAUA”, for which the “apparent Kd” value stood at 21.6 nM under setting [3] and 27.9 nM under setting [4].
Regarding “AUUCUUGGGCAAGGAUAUCCUGUGCGGUUCCGGCUCGUGUCUGUCACAUGAGGAUCACCCAUGUGGGAGAAGGUGCCUGCGGUC”, the “apparent Kd” value is, setting by setting: under setting [3], 6.86 nM; under setting [4], 7.2 nM.
As to “GUGAACCGUAGGUCGUUGGCUGCACAGGAUAUGAAGGCGUACAUGAGGAUCACCCAUGUUCCCUAUCAGAAGGGUGACAGGAAA”, the “apparent Kd” value under setting [1] was 6.81 nM and the “apparent Kd” value under setting [2] was 5.41 nM.
For the sequence “UAGAAGUCAGGAUAUCCAGCUCGUCACUUGCGUGAUGAGUUGGAGAAGGGACAUGAGGAUCACCCAUGUAAAGC”, the “apparent Kd” value under setting [3] amounted to 53.7 nM and the “apparent Kd” value under setting [4] is 46.5 nM.
The like results for “CGUCAUUACUCAGGAUAUGCACCAUACUUGAGGGCAGAAGGGAGUACAUGAGGAUCACCCAUGUACUAUGGGCGCCUAAGAGGU” were, in that order, 8.26 nM and 45.1 nM.
As for “UGCCAGUUAGGAUAUGACUCGACAGACAUGAGGAUCACCCAUGUCCGAGUGUGUGUUUUUUCAGAAGGGACGGCCC”, the “apparent Kd” value runs as follows: under setting [3], 25.1 nM; under setting [4], 30.4 nM.
The matching figures for “GGGUUUGGAGGAUAUACAUGAGGAUCACCCAUGUAGGGUUUGGGUAUUCCCGGGCCCUGUAGAAGGCCGGGCCC”: 16.6 nM and 20.4 nM.
As for “UGGGCUACCACAGGAUAUGCUACAUGAGGAUCACCCAUGUAAAGAAAAUCGGCAGAAGGGUGGUUAGUGCAGCAUGAAGGAGCC”, the “apparent Kd” value was found to be 28.9 nM under setting [1] and 10.8 nM under setting [2].
Turning to “UGGUACUAGGGAGGAUAUGGGAAGAUACAUGAGGAUCACCCAUGUUUAAGAAUGCCGAGAGGCACCUAGAAGGCCCUAGUACCU”, the “apparent Kd” value was found to be 21.1 nM under setting [1] and 5.36 nM under setting [2].
As to “UUGCCUCAGAACAUGAGGAUCACCCAUGUGCUGCGGGCAACGUAGGAUAUGAUGGUUCGAUACCAUCAGAAGGAUGAUGGUACC”, the “apparent Kd” value was determined as 5.42 nM under setting [1] and 5.22 nM under setting [2].
On to “CUUGUACUCGGAGGAUAUCGAUAUCAAACAUGAGGAUCACCCAUGUUGAGGAUCACACAUGUAAAUGAGAAGGCUGACGUUGCU”, for which the “apparent Kd” value by setting is: under setting [1], 22.9 nM; under setting [2], 26.3 nM.
Turning to “AGACCCUGAACGAAAUCAUACAGUCAGGAUAUACAUGAGGAUCACCCAUGUGCGUACCAACUCGUGUAGAAGGGACUUUCAGGG”, the “apparent Kd” value by setting is: under setting [3], 12.3 nM; under setting [4], 30.2 nM.
Turning to “AGUGUGGGAGGAUAUACAUGAGGAUCACCCAUGUGAGUUGGCUCACAUGCUACGCUUCGUAGAAGGCCCAAAGA”, the “apparent Kd” value reads like this: under setting [3], 88.8 nM; under setting [4], 290 nM.
As to “GUAGAGUCAGGAUAUACAAGAUCGAAAGAUCGAAGAUUUAUACAUGAGGAUCACCCAUGUAGAAGGGACUCUAC”, the “apparent Kd” value is 14.4 nM under setting [3] and 16.9 nM under setting [4].
With “GCCGAAAAUGUGAGGAUAUACCUAUGGAAACAUAGGUAGAAGGCACAUGAGGAUCACCCAUGUGUUUCAACGGC”, the “apparent Kd” value is 21.5 nM under setting [3] and 107 nM under setting [4].
In the case of “UUAUUUAUGCAAGGAUAUCAAUUAUAUACACGUCCUACAUGAGGAUCACCCAUGUUUAGUUUUUUUGAGAAGGUGCAUUGUCGG”, the “apparent Kd” value by setting is: under setting [1], 52.1 nM; under setting [2], 44.5 nM.
As to “AUUGUGUGAGGAUAUUAGUAGUAAAUGAAUAAAAUUAUUACUGAGAAGGCACAUGAGGAUCACCCAUGUUCCUU”, the “apparent Kd” value is, setting by setting: under setting [3], 19.1 nM; under setting [4], 138 nM.
As to “CUGCGUCGUGUUAGGAUAUCCAGCGGUGCGCGCCAGGAGAAGGAACAUGAGGAUCACCCAUGUAAACCGAUGGC”, the “apparent Kd” value is, setting by setting: under setting [3], 12.4 nM; under setting [4], 13.4 nM.
For “CUUAGUUUGUAGAAGGGUGACAUGAGGAUCACCCAUGUGCGUCGCCUGGAAGACCAGGGUACGCCACAGGAUAUACAAAGUAAG”, the “apparent Kd” value under setting [1] was determined as 46.7 nM and the “apparent Kd” value under setting [2] was 23.1 nM.
With “CUGGAUAGAGGAUAUUGUGCUGCUGACAUGAGGAUCACCCAUGUAUGUUAACUCGGCCGUCGAGAAGGCUAACAGG”, the “apparent Kd” value is 24.7 nM under setting [3] and 15.3 nM under setting [4].
For the sequence “AUAUUUAUAUAUUUGGCAAGAAUCAGAAGGCGUUACAUGAGGAUCACCCAUGUUUUGUAUAGUAACGAGGAUAUGAUAUGGAAA”, the “apparent Kd” value is, setting by setting: under setting [3], 18.8 nM; under setting [4], 14.2 nM.
With “CCGACCUUGGCAGGAUAUAGACUCGAAGUUGAUCCCGCCGAUGGAGACAUGAGGAUCACCCAUGUCUAGAAGGGCCAGUCGAAA”, the “apparent Kd” value is, setting by setting: under setting [3], 14.3 nM; under setting [4], 46.1 nM.
“CGUAACUACAUAGGAUAUUGAUACAUGAGGAUCACCCAUGUUAUAGGGAUUAGUUUAAUAUUAAGCAAGAAGGAUGAAGUUACG”: the “apparent Kd” value was 18.6 nM under setting [1] and 12.4 nM under setting [2].
For the sequence “GCACUUAGAGUUGAACCGUUUCUAACAUGAGGAUCACCCAUGUAGGAUAUGCUAAUAGUAUUGAAGCAGAAGGACAAUAAGUGC”, the “apparent Kd” value came out at 4.59 nM under setting [3] and 5.01 nM under setting [4].
Take “AGAAGGCUACAGAAGGGACACACACGGUGGGAGUCAGGAUAUGUAGAGAAAACGUUACAUGAGGAUCACCCAUGUAGACCUUCC”: the “apparent Kd” value came to 73.9 nM under setting [1] and 16.8 nM under setting [2].
